Reference: ChEMBL document CHEMBL4011643, “Triaryl Benzimidazoles as a New Class of Antibacterial Agents against Resistant Pathogenic Microorganisms” (J Med Chem, 2017)
Converted amounts (≈) assume the structure as drawn. The source made the active and inactive calls.

Columns and labels:
[1] = test system: Klebsiella pneumoniae; assay: Antibacterial activity against Klebsiella pneumoniae NCTC 13368 after 20 hrs in the presence of Pa-beta-N and magnesium ions by broth microdilution method; assay type: functional; details: NCTC 13368, 20 h
Method in brief: (§1)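 Broth microdilution in Tryptic Soy Broth, done in triplicate. Growth was read as OD600 after 20 h. MIC is the lowest drug concentration giving OD600 below 0.1.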

[2] = test system: Acinetobacter baumannii; assay: Antibacterial activity against Acinetobacter baumannii AYE after 20 hrs in the presence of Pa-beta-N and magnesium ions by broth microdilution method; assay type: functional; method in brief: as §1
[3] = test system: Klebsiella pneumoniae; assay: Antibacterial activity against Klebsiella pneumoniae NCTC 13368 after 20 hrs by broth microdilution method; assay type: functional; details: NCTC 13368, 20 h; method in brief: as §1
[4] = test system: Klebsiella pneumoniae; assay: Antibacterial activity against Klebsiella pneumoniae M6 after 20 hrs in the presence of PMBN by broth microdilution method; assay type: functional; details: M6, 20 h; method in brief: as §1
[5] = test system: Klebsiella pneumoniae; assay: Antibacterial activity against Klebsiella pneumoniae NCTC 13368 after 20 hrs in the presence of PMBN by broth microdilution method; assay type: functional; details: NCTC 13368, 20 h; method in brief: as §1
[6] = test system: Klebsiella pneumoniae; assay: Antibacterial activity against Klebsiella pneumoniae M6 after 20 hrs in the presence of Pa-beta-N and magnesium ions by broth microdilution method; assay type: functional; details: M6, 20 h; method in brief: as §1
[7] = test system: Acinetobacter baumannii; assay: Antibacterial activity against Acinetobacter baumannii AYE after 20 hrs by broth microdilution method; assay type: functional; method in brief: as §1
[8] = test system: Pseudomonas aeruginosa; assay: Ratio of MIC for Pseudomonas aeruginosa NCTC 13437 in absence of Pa-beta-N to MIC for Pseudomonas aeruginosa NCTC 13437 in presence of Pa-beta-N; assay type: functional
Method in brief: (§2)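 Both MICs were by TSB broth microdilution, with an OD600 <0.1 cutoff at 20 h.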

[9] = test system: Pseudomonas aeruginosa; assay: Antibacterial activity against Pseudomonas aeruginosa PAO1 after 20 hrs in the presence of PMBN by broth microdilution method; assay type: functional; details: PAO1, 20 h; method in brief: as §1
[10] = test system: Acinetobacter baumannii; assay: Ratio of MIC for Acinetobacter baumannii ATCC 17978 in absence of Pa-beta-N to MIC for Acinetobacter baumannii ATCC 17978 in presence of Pa-beta-N; assay type: functional; method in brief: as §2
[11] = test system: Acinetobacter baumannii; assay: Antibacterial activity against Acinetobacter baumannii ATCC 17978 after 20 hrs in the presence of Pa-beta-N and magnesium ions by broth microdilution method; assay type: functional; details: ATCC 17978, 20 h; method in brief: as §1
[12] = test system: Pseudomonas aeruginosa; assay: Antibacterial activity against Pseudomonas aeruginosa NCTC 13437 after 20 hrs by broth microdilution method; assay type: functional; details: NCTC 13437, 20 h; method in brief: as §1
[13] = test system: Staphylococcus aureus; assay: Antibacterial activity against methicillin-resistant Staphylococcus aureus MRSA252 after 20 hrs by broth microdilution method; assay type: functional; details: MRSA252, 20 h
Method in brief: (§3)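 Broth microdilution in Tryptic Soy Broth; growth read as OD600 after 20 h. MIC taken as the lowest drug concentration giving OD600 below 0.1. Run in triplicate.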

[14] = test system: Klebsiella pneumoniae; assay: Antibacterial activity against Klebsiella pneumoniae M6 after 20 hrs by broth microdilution method; assay type: functional; details: M6, 20 h; method in brief: as §1
[15] = test system: Klebsiella pneumoniae; assay: Ratio of MIC for Klebsiella pneumoniae NCTC 13368 in absence of PMBN to MIC for Klebsiella pneumoniae NCTC 13368 in presence of PMBN; assay type: functional
Method in brief: (§4)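 Fold change: MIC without divided by MIC with 30 μg/mL PMBN. Both MICs were by TSB broth microdilution, with an OD600 <0.1 cutoff at 20 h.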

[16] = test system: Pseudomonas aeruginosa; assay: Ratio of MIC for Pseudomonas aeruginosa PAO1 in absence of PMBN to MIC for Pseudomonas aeruginosa PAO1 in presence of PMBN; assay type: functional; method in brief: as §4
[17] = test system: Acinetobacter baumannii; assay: Antibacterial activity against Acinetobacter baumannii AYE after 20 hrs in the presence of PMBN by broth microdilution method; assay type: functional; method in brief: as §1
[18] = test system: Pseudomonas aeruginosa; assay: Antibacterial activity against Pseudomonas aeruginosa PAO1 after 20 hrs in the presence of Pa-beta-N and magnesium ions by broth microdilution method; assay type: functional; details: PAO1, 20 h; method in brief: as §1
[19] = test system: Enterococcus faecalis; assay: Antibacterial activity against vancomycin-sensitive Enterococcus faecalis NCTC 775 after 20 hrs by broth microdilution method; assay type: functional; details: NCTC 775, 20 h; method in brief: as §1
[20] = test system: Enterococcus faecalis; assay: Antibacterial activity against vancomycin-resistant Enterococcus faecalis NCTC 12201 after 20 hrs by broth microdilution method; assay type: functional; details: NCTC 12201, 20 h; method in brief: as §3
[21] = test system: Pseudomonas aeruginosa; assay: Antibacterial activity against Pseudomonas aeruginosa PAO1 after 20 hrs by broth microdilution method; assay type: functional; details: PAO1, 20 h; method in brief: as §1
[22] = test system: Acinetobacter baumannii; assay: Antibacterial activity against Acinetobacter baumannii ATCC 17978 after 20 hrs in the presence of PMBN by broth microdilution method; assay type: functional; details: ATCC 17978, 20 h; method in brief: as §1
[23] = test system: Enterococcus faecalis; assay: Bactericidal activity against vancomycin-resistant Enterococcus faecalis NCTC 12201 assessed as time required to kill bacteria by >6 log10CFU/ml at 4 times MIC by Miles Misra dilution method; assay type: functional
Method in brief: (§5)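 Flasks of TSB inoculated at ~10^6 cfu/mL, compound added at 4 × MIC, shaken at 200 rpm and 37 °C. Samples taken at 1, 2, 4, 6 and 24 h and plated by Miles Misra dilution for CFU/mL. Bactericidal means a loss of >3 log CFU/mL. Three independent repeats, error bars SD.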

[24] = Stabilization of FAM/TAMRA-labeled AT-rich DNA duplex (unknown origin) assessed as change in melting temperature at 1 uM by FRET-based assay
Method in brief: (§6)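 FRET melting of a FAM/TAMRA-labelled AT-rich oligonucleotide, 400 nM working solution in 50 mM potassium, 50 mM cacodylate, pH 7.4. DNA was annealed at 85 °C for 6 min, then held at 25 °C for 5 h, and mixed 1:1 with sample. Fluorescence was read every 0.5 °C from 30 to 100 °C, with a 30 s hold per step. ΔTm is measured against the blank, in triplicate.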

[25] = test system: Pseudomonas aeruginosa; assay: Antibacterial activity against Pseudomonas aeruginosa NCTC 13437 after 20 hrs in the presence of PMBN by broth microdilution method; assay type: functional; details: NCTC 13437, 20 h; method in brief: as §1
[26] = test system: Klebsiella pneumoniae; assay: Ratio of MIC for Klebsiella pneumoniae NCTC 13368 in absence of Pa-beta-N to MIC for Klebsiella pneumoniae NCTC 13368 in presence of Pa-beta-N; assay type: functional; method in brief: as §2
[27] = test system: Klebsiella pneumoniae; assay: Ratio of MIC for Klebsiella pneumoniae M6 in absence of PMBN to MIC for Klebsiella pneumoniae M6 in presence of PMBN; assay type: functional; method in brief: as §4
[28] = test system: Klebsiella pneumoniae; assay: Ratio of MIC for Klebsiella pneumoniae M6 in absence of Pa-beta-N to MIC for Klebsiella pneumoniae M6 in presence of Pa-beta-N; assay type: functional; method in brief: as §2
[29] = test system: Acinetobacter baumannii; assay: Ratio of MIC for Acinetobacter baumannii AYE in absence of PMBN to MIC for Acinetobacter baumannii AYE in presence of PMBN; assay type: functional; method in brief: as §4
[30] = test system: Enterococcus faecium; assay: Antibacterial activity against vancomycin-resistant Enterococcus faecium NCTC 12204 after 20 hrs by broth microdilution method; assay type: functional; details: NCTC 12204, 20 h; method in brief: as §3
[31] = test system: Staphylococcus aureus; assay: Antibacterial activity against methicillin-resistant Staphylococcus aureus EMRSA-15 after 20 hrs by broth microdilution method; assay type: functional; details: EMRSA-15, 20 h; method in brief: as §3
[32] = test system: Acinetobacter baumannii; assay: Ratio of MIC for Acinetobacter baumannii AYE in absence of Pa-beta-N to MIC for Acinetobacter baumannii AYE in presence of Pa-beta-N; assay type: functional; method in brief: as §2
[33] = test system: Staphylococcus aureus; assay: Bactericidal activity against methicillin-resistant Staphylococcus aureus EMRSA-15 at 4 times MIC after 10 hrs by Miles Misra dilution method; assay type: functional
[34] = test system: Staphylococcus aureus; assay: Antibacterial activity against methicillin-sensitive Staphylococcus aureus ATCC 9144 after 20 hrs by broth microdilution method; assay type: functional; details: ATCC 9144, 20 h; method in brief: as §1
[35] = test system: Enterococcus faecalis; assay: Bactericidal activity against vancomycin-resistant Enterococcus faecalis NCTC 12201 at 4 times MIC after 10 hrs by Miles Misra dilution method; assay type: functional
[36] = test system: Pseudomonas aeruginosa; assay: Antibacterial activity against Pseudomonas aeruginosa NCTC 13437 after 20 hrs in the presence of Pa-beta-N and magnesium ions by broth microdilution method; assay type: functional; details: NCTC 13437, 20 h; method in brief: as §1
[37] = Stabilization of FAM/TAMRA-labeled AT-rich DNA duplex (unknown origin) assessed as change in melting temperature at 5 uM by FRET-based assay; method in brief: as §6
[38] = test system: Acinetobacter baumannii; assay: Ratio of MIC for Acinetobacter baumannii ATCC 17978 in absence of PMBN to MIC for Acinetobacter baumannii ATCC 17978 in presence of PMBN; assay type: functional; method in brief: as §4
[39] = test system: Staphylococcus aureus; assay: Bactericidal activity against methicillin-resistant Staphylococcus aureus EMRSA-15 assessed as time required to kill bacteria by >6 log10CFU/ml at 4 times MIC by Miles Misra dilution method; assay type: functional; method in brief: as §5
[40] = test system: Pseudomonas aeruginosa; assay: Ratio of MIC for Pseudomonas aeruginosa NCTC 13437 in absence of PMBN to MIC for Pseudomonas aeruginosa NCTC 13437 in presence of PMBN; assay type: functional; method in brief: as §4
[41] = test system: Acinetobacter baumannii; assay: Antibacterial activity against Acinetobacter baumannii ATCC 17978 after 20 hrs by broth microdilution method; assay type: functional; details: ATCC 17978, 20 h; method in brief: as §1
[42] = Cytotoxicity against human HeLa cells assessed as cell viability at 25 uM after 24 hrs by MTT assay; assay type: cell-based; details: read-out: Activity
Method in brief: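 HeLa cells, 10000 per well, were grown at 37 °C in 5% CO2 and allowed to settle for 24 h. Compound was then added in triplicate for 24 h of continuous exposure. Viability was read by MTT colorimetry, with absorbance at 570 nm.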

[43] = test system: Enterococcus faecalis; assay: Bactericidal activity against vancomycin-resistant Enterococcus faecalis NCTC 12201 assessed as time required to kill bacteria by <3 log10CFU/ml at 4 times MIC by Miles Misra dilution method; assay type: functional; method in brief: as §5
[44] = test system: Staphylococcus aureus; assay: Bactericidal activity against methicillin-resistant Staphylococcus aureus EMRSA-15 assessed as time required to kill bacteria by 3 log10CFU/ml at 4 times MIC by Miles Misra dilution method; assay type: functional; method in brief: as §5
[45] = test system: Staphylococcus aureus; assay: Inhibition of Staphylococcus aureus DNA gyrase assessed as reduction in pNO1 supercoiling at 0.5 ug/mL by fluorescent dye-based assay
Method in brief: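 Supercoiling plate assay run per the kit instructions. S. aureus gyrase was incubated with compound and plasmid pNO1. Negatively supercoiled plasmid was captured by a triplex-forming oligonucleotide, stained with a fluorescent dye and read by fluorescence (excitation 485 nm). Percent inhibition was reported.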

## Cc1nc2ccc(C(=O)Nc3cccc(-c4ccc(-n5c(C)nc6cc(C(=O)NCCCCN(C)C)ccc65)nc4)c3)cc2[nH]1
[1]
  MIC: 32 µg/mL
[2]
  MIC: 16 µg/mL
[3]
  MIC: > 32 µg/mL
[4]
  MIC: 16 µg/mL
[5]
  MIC: 32 µg/mL
[6]
  MIC: 16 µg/mL
[7]
  MIC: > 32 µg/mL
[8]
  Ratio: 2 - 4
[9]
  MIC: 16 µg/mL
[10]
  Ratio: 2 - 4
[11]
  MIC: 8 µg/mL
[12]
  MIC: > 32 µg/mL
[13]
  MIC: 2 µg/mL (≈ 3.33 µM)
[14]
  MIC: > 32 µg/mL
[15]
  Ratio: 4
[16]
  Ratio: >16
[17]
  MIC: 8 µg/mL
[18]
  MIC: > 32 µg/mL
[19]
  MIC: 0.5 µg/mL (≈ 0.832 µM)
[20]
  MIC: 0.25 µg/mL (≈ 0.416 µM)
[21]
  MIC: > 32 µg/mL
[22]
  MIC: 8 µg/mL
[23]
  Time: 2 h
[24]
  deltaTm: 0.3 °C
[25]
  MIC: 16 µg/mL
[26]
  Ratio: 2 - 4
[27]
  Ratio: 4
[28]
  Ratio: >=4
[29]
  Ratio: 2
[30]
  MIC: ≤ 0.125 µg/mL
[31]
  MIC: 1 µg/mL (≈ 1.66 µM)
[32]
  Ratio: 2 - 4
[33]
  Activity: inactive
[34]
  MIC: 0.5 µg/mL (≈ 0.832 µM)
[35]
  Activity: inactive
[36]
  MIC: > 32 µg/mL
[37]
  deltaTm: 0.6 °C
[38]
  Ratio: 2
[39]
  Time: 2 h
[40]
  Ratio: >16
[41]
  MIC: > 32 µg/mL
[42]
  viability at 24 h, 25 µM: > 98%

## C[C@H]1COc2c(N3CCN(C)CC3)c(F)cc3c(=O)c(C(=O)O)cn1c23.C[C@H]1COc2c(N3CCN(C)CC3)c(F)cc3c(=O)c(C(=O)O)cn1c23.O [LEVOFLOXACIN]
[43]
  Time: 24 h
[13]
  MIC: 8 µg/mL
[19]
  MIC: 1 µg/mL
[20]
  MIC: 1 µg/mL
[30]
  MIC: 0.5 µg/mL
[44]
  Time: 6 h
[31]
  MIC: 8 µg/mL
[34]
  MIC: 0.12 µg/mL
[45]
  inhibition: 57.9%
[39]
  Time: 24 h
